Results published in the EternaBench riboswitch data.

Tested on: MS2 coat protein
Assay: apparent Kd, MS2 coat protein; higher = weaker binding; RNA-MaP array; FMN 200 µM where present
Method in brief: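 The titrant was SNAP-549-labelled MS2 coat protein, run from 0.7 or 1.5 nM in doubling steps to 3 µM. It was applied to designs transcribed by stalled E. coli RNA polymerase on Illumina sequencing-chip clusters, without ligand first and then with constant ligand, in 100 mM Tris-HCl pH 7.5, 80 mM KCl, 4 mM MgCl2, BSA, DTT, yeast tRNA and Tween-20. The apparent Kd is the median of filtered per-cluster binding-curve fits, with green signal normalised to red-channel RNA signal and control-cluster median Fmax.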

[1] = designed as: ON switch for flavin mononucleotide, no ligand
[2] = ligand present: flavin mononucleotide, designed as: ON switch for flavin mononucleotide
[3] = designed as: OFF switch for flavin mononucleotide, no ligand
[4] = ligand present: flavin mononucleotide, designed as: OFF switch for flavin mononucleotide

Row | Sequence | apparent Kd [1] [nM] | apparent Kd [2] [nM] | apparent Kd [3] [nM] | apparent Kd [4] [nM]
1 | GCACUUACGUUAGGAUAUGGAUCGGAAAACGAUCCAGAAGGAAUAUGGGAACAUGAGGAUCACCCAUGUUCCGCAGACAAGUGC | 96.5 | 39 | – | –
2 | UGAUCGAGAGAUCUUAGAUUCUGGUAGGAUAUACAUAAUGUAAUAUAGACAUGAGGAUCACCCAUGUAGAAGGACUAGAGUCUA | – | – | 8.49 | 24.3
3 | UUGGACGUCGUAGGAUAUGAAGGAUAUUCCUACAUGAGGAUCACCCAUGUUGACAUGGAAGAAGGACAGAAGGACGAUGUCCAU | 11.3 | 5.16 | – | –
4 | CUUAGGUGUACAUGAGGAUCACCCAUGUCCCUGGUCAUUAGACAGGAUAUAUGGGCGGUCGCUUCAUAGAAGGGUUAAAUGGGU | 837 | 780 | – | –
5 | UAAAAUCAUGUAGGAUAUGCGUGGCGAAGCUAUGCAGAAGGACAUGAGGAUCACCCAUGUCUUACUGUGCGUACACAGUUAAAG | – | – | 16.7 | 79.5
6 | UGUGUGUGUGUGAGGAUAUCGGGCCCGAAAGGGCCCGAGAAGGCACAUGAGGAUCACCCAUGUAAGCGCGCGCG | – | – | 321 | 108
7 | GCACGACAUGUAGGAUAUCGAGCGCCGAGCGCUCGAGAAGGACAUGAGGAUCACCCAUGUAUUCUGAGUGAGCGAGGUCGUGCA | – | – | 45.7 | 393
8 | AGCGGAUAACAGUAGGAUAUGGCCAACGCCACAUGAGGAUCACCCAUGUCGUACCGGCACCUGGACUAGAAGGACUGCCUCCCGC | 30.8 | 14.5 | – | –
9 | AUGCUUUAUGUAGGAUAUUCAAACAAAGAGAAUGGAGAAGGACAUGAGGAUCACCCAUGUAGAAUGAUGUUAGAUAUCAUAUAU | – | – | 16.3 | 14.4
10 | ACUUUACGAGGAUAUACUGUCGGGCCUCGGGCGUCCAUGCGACAUGAGGAUCACCCAUGUAGAAGGCGUUUACU | – | – | 25.1 | 51.5
11 | UUUAAGUCAGGAUAUCGUUAAUUUAAUUAAUUAUUUUAAUUCGAGAAGGGACAUGAGGAUCACCCAUGUAAUUU | – | – | 36.8 | 60.2
12 | UAUAACCGAGGAUAUACAUGAGGAUCACCCAUGUAAUGUAGUAUAAUGUAUGUAAAAUGUAGAAGGUGGGAUGU | – | – | 54.4 | 47
13 | UGUAUAUAGGCAGGAUAUACAUGAAUAUAUAUGAUGUAGUAUGAUGUAACAUGAGGAUCACCCAUGUAGAAGGGCCAGUGUAUA | – | – | 73.8 | 144
14 | GACAUUGGCAAGAAGGCAAACAUGAGGAUCACCCAUGUUCUGCAUGUAUAUUGAGGAUAUUGCCAAUGUAUGUGGAUCACCCAA | – | – | 6.36 | 23.3
15 | UUUAUGUAAGGAUAUGCGGGCGGGCGCGUUUGUGUUUGUUUGUAGAAGGUACAUGAGGAUCACCCAUGUAGUGG | – | – | 133 | 169
16 | UAUUCACAUGAGGAUCACCCAUGUAGAAGGCCGAGCCUGGCCACGGUUACACGCCGUGGAGAGCCGGAGGAUAUACAGCUGGUG | – | – | 111 | 30.9
17 | GUUGGGUGUCAUGUCGCACAUGAGGAUCACCCAUGUAGGAGGUAGGAUAUCCACGAGAAACAAGAGGAGAAGGGCCAUUAGCGU | – | – | 23.5 | 29.2
18 | CUCACGUUAGUAGGAUAUCCGACAUGAGGAUCACCCAUGUCACUACGCCUCUAGGGAAGGUGUAAGGAGAAGGGCUGAUAAAUA | 174 | 98 | – | –
19 | ACGGUGGUCACAGGAUAUCCGGCCCGCGGGCCUGGAGAAGGGUGACUCAGAACCACAUGAGGAUCACCCAUGUGCCUUGCCGUA | 250 | 48.7 | – | –
20 | GUAGCUAGUACAGGAUAUUAGUGUGUGUAAUAUUGAGAAGGGUACAUGAGGAUCACCCAUGUGAUCAAUCACUGUUAAGGUUGC | – | – | 80.4 | 64
21 | GGCAUACAUGAGGAUCACCCAUGUUCAACCUAGAUAGGAUAUGGGCCUCUUGUAUUAGGCCCAGAAGGAUCUGUAA | 103 | 29.6 | – | –
22 | GGUACCAUCACAGGAUAUCGUAUCCUUUGGGUACGAGAAGGGUGAUAACAUGAGGAUCACCCAUGUGGUACCGGGCGUGAGCCC | 1340 | 323 | – | –
23 | UUAAAUCAUGUAGGAUAUGCAUGGCGAAGCUACGCAGAAGGACAUGAGGAUCACCCAUGUGCUAGCGACUGAGUACAGUUGCAA | – | – | 56.4 | 325
24 | ACCGUUGAAGCAGGAUAUUACAGCGCCAGCGUGUAAGAAGGGCUUCAACAUGAGGAUCACCCAUGUUGGAGUACCUCAAAAGUG | – | – | 5.14 | 31.4
25 | AUCAUGUAAGGAUAUCUUAUAUGGAUCGAAAGAUCAAGUUAAGAGAAGGUACAUGAGGAUCACCCAUGUAUAAC | – | – | 21.2 | 27.2
26 | GAUCCACAUGAGGAUCACCCAUGUCAGGAUAUGAUACUAUGUACUUCGGUACAUAGUAUCAGAAGGGACAGAUC | – | – | 168 | 108
27 | UCGCUGCGAGGAUAUACGUUUGCGCGUUUUCGUUUGCGCGUACAUGAGGAUCACCCAUGUAGAAGGCGCGCUGC | – | – | 15.4 | 15.5
28 | GGCGGUCGGGAGGAUAUUCGGGCUGUUUGGCUUGGAGAAGGCUCGACAUGAGGAUCACCCAUGUUAGUGUUCUU | – | – | 73.9 | 506

Row | Sequence | apparent Kd [1] [nM] | apparent Kd [2] [nM] | apparent Kd [3] [nM] | apparent Kd [4] [nM]
29 | AAUAUGAGCUGGAAUAUAAACCUGACAUGAGGAUCACCCAUGUAGGAUAUCAGCACGAUAAGUGCUGAGAAGGACAACCAGCUC | – | – | 14 | 14.5
30 | GCCGCCCGAUCUGGCUUUUGGGCUAGAAGGGCAUAUGUGGUCCAGGACAUGAGGAUCACCCAUGUGCAGGAUAUAGCCCACCAC | – | – | 13.7 | 24.1
31 | CAGAGUAAAGGAUAUACAUGAGGAUCACCCAUGUUUAGACCGACGACACGUCCUAGUUGUAGAAGGUUAUUUUG | – | – | 82.2 | 68.7
32 | GUAGCAUACGGAGGAUAUUCAUUAAAACAUGAGGAUCACCCAUGUAAAUUGGGAGAAGGCCGUAUGCUACAAGAGCGAAAGCUC | 18.3 | 5.48 | – | –
33 | UUAAAUCAUGUAGGAUAUGCAUGGCGAAGCUACGCAGAAGGACAUGAGGAUCACCCAUGUUAUAGCUACCCAGUACGGUGGCAA | – | – | 95.5 | 251
34 | AUAUCCUAGAUAGGAUAUACUGAGGUUGAAUGGGUAGAAGGAUCGUUAGGGUAGACUACAUGAGGAUCACCCAUGUUGUUUAUU | 43.1 | 40.1 | – | –
35 | AUGGAUAUCACAGGAUAUGCUAUGGAUACCAUAGCAGAAGGGUGAUCCAUCCUAUGUAAAUACAUGAGGAUCACCCAUGUGUCC | 50 | 35.7 | – | –
36 | UAUUACCUAGGAUAUACAUGAGGAUCACCCAUGUCACGGGUCAACUUGUCCUACGCGUGUAGAAGGAGGGACCC | – | – | 21 | 21.4
37 | GUAACGCUUGACAUGAGGAUCACCCAUGUUAGAUUGUUAUGUCAGGAUAUAGUCUAGAAACUAGACUAGAAGGGAUAUGUUGCU | 59.3 | 29 | – | –
38 | GUCCUUUCUGAGGAUAUUAUCUUUUUCGAUUGAUAAGAAGGCAGUACAUGAGGAUCACCCAUGUGGGUUGUCUG | – | – | 31 | 131
39 | UCAUCAGCGGGCGGAUCGGUUGGACAUGAGGAUCACCCAUGUAGAAGGACCGGUGGAUUCCGGCGGUAGGAUAUACAUUUGGUG | – | – | 12.9 | 27.4
40 | UUUAGUUGCGGGCAGGAUAUGUAUUAAAAUACAUGAGGAUCACCCAUGUGCGGGUAUAACACCCGACAGAAGGGCCAAUCGCGAC | 322 | 33.3 | – | –
41 | AUUAUUUCAUGAGGAUAUGGCACCUUAUUGGUGCCAGAAGGCAUGUCUAUUGACAUGAGGAUCACCCAUGUAUUAAAUUAUAUA | 621 | 45.3 | – | –
42 | GGCUAGGACAGAGGAUAUACGUGCUAGAGAUACUAGCAAAAUUUCCUCACAUGAGGAUCACCCAUGUAGAAGGCUGUCCUAUCG | – | – | 18.4 | 458
43 | GGUCCACGAGGAUAUCGAUUUUAGUACAUGAGGAUCACCCAUGUUGUCCAGGUUUCGAUUCGAGAAGGCGUGGGCC | – | – | 22.2 | 24.6
44 | CUCUUGUGAGGAUAUCAGGUGUGCUAGCGUACUGGUACAUCUGAGAAGGCACAUGAGGAUCACCCAUGUUUCUU | – | – | 97.7 | 72.3
45 | GGAGACCUCACAGGAUAUGCUGGACUUUGUCCAGCAGAAGGGUGAACACAUGAGGAUCACCCAUGUGGUCUCCAAAUAUUUAAU | 816 | 74.2 | – | –
46 | UGUCCAUAGCAGAAGGACAUGAGGAUCACCCAUGUAAUCAUACAAAUACAUGUAGGAUAUGCUAUGGACUAAGAGCGAAAGCUC | – | – | 8.28 | 19.1
47 | GCUGCAUAGGCAGGAUAUGCAAUAAUUCGAAUAGAAUAUAACGAAUUAACAUGAGGAUCACCCAUGUAGAAGGGCCUGUGCAGU | – | – | 5.76 | 5.58
48 | GGGCUCGUCGUAAACGACAUGAGGAUCACCCAUGUUGGGCACAGAAGGGCCUUCAUUCGGAUCAGGCAGGAUAUGUAUCUAACA | – | – | 5.09 | 5.32
49 | AAUUGGAUGCAGAAGGCAUGGACGACUCGUCAAAUUAACAUGAGGAUCACCCAUGUCAAAAGACAUGAGGAUAUGCAUCCUAAA | 189 | 12.6 | – | –
50 | AUGAAAUACUAGCACGGCGCGGCACAGGAUAUGCCUCAACAUGAGGAUCACCCAUGUCACUGUAGGUAGAAGGGUGUUAGCGAA | 18.4 | 5.52 | – | –
51 | AGGUACGGUCGAUCAUACCAAGGUAGAAGGCGACUGGGAAUGUGAGACAUGAGGAUCACCCAUGUCGAGGAUAUACCUGAAAGU | – | – | 192 | 27.4
52 | UGAGCAUCAGGAUAUACGUGACGACCGUGAGGUCGAAGGUUACAUGAGGAUCACCCAUGUAGAAGGGAUGUUCU | – | – | 26.5 | 57.9
53 | GAAUAAUUGAUCCAAUUUAACUACAUGAGGAUCACCCAUGUGCAGGAUAUCGUAAUAUUUAUUUUCGAGAAGGGCAAGAACGGU | – | – | 162 | 320
54 | UUGGCACAUGAGGAUCACCCAUGUUAGGAUAUUGUGGUAGAAACAGCUGGGAAACGCACGAGAAGGGACACACG | – | – | 37.1 | 55.5
55 | CUAUUGUGAGGAUAUCAGGUGUGCUAGCGUACUGGUACAUCUGAGAAGGCACAUGAGGAUCACCCAUGUUUCUU | – | – | 19.3 | 56.2
